Assay results taken from ChEMBL document CHEMBL1152796, “Azole antimicrobial pharmacophore-based tetrazoles: synthesis and biological evaluation as potential antimicrobial and anticonvulsant agents” (Bioorg Med Chem, 2009).
≈ marks a conversion by molar mass, not a printed value. Calls of active or inactive are those of the source. No cut-off for these calls is given here.

Experiments:
Aspergillus niger = test: Antifungal activity against Aspergillus niger isolate after 72 hrs by twofold serial dilution method; type: functional, organism-based
Klebsiella pneumoniae [1] = test: Antibacterial activity against Klebsiella pneumoniae isolate after 24 to 48 hrs by twofold serial dilution method; type: functional
Summary of the method: (§1)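 Broth microdilution in Müller–Hinton broth. DMSO stocks at 800 were diluted twofold from 400 down to 6.25. Wells received 10^6 CFU/mL bacterial suspension and were incubated at 36 °C for 24–48 h, with controls. MIC was read per well. Duplicate assays; run only for compounds giving inhibition zones ≥14 mm.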

Trichophyton rubrum = test: Antifungal activity against Trichophyton rubrum isolate after 72 hrs by twofold serial dilution method; type: functional, organism-based
Escherichia coli [2] = test: Antibacterial activity against Escherichia coli ATCC 25922 after 24 to 48 hrs by twofold serial dilution method; type: functional; summary of the method: as §1
Pseudomonas aeruginosa [3] = test: Antibacterial activity against Pseudomonas aeruginosa ATCC 27853 after 24 to 48 hrs by twofold serial dilution method; type: functional; summary of the method: as §1
Pichia kudriavzevii = test: Antifungal activity against Candida krusei isolate after 72 hrs by twofold serial dilution method; type: functional, organism-based
Micrococcus luteus [4] = test: Antibacterial activity against Micrococcus luteus ATCC 21881 after 24 to 48 hrs by twofold serial dilution method; type: functional; summary of the method: as §1
Bacillus subtilis [5] = test: Antibacterial activity against Bacillus subtilis NRRL B-14819 after 24 to 48 hrs by twofold serial dilution method; type: functional; summary of the method: as §1
Staphylococcus aureus [6] = test: Antibacterial activity against Staphylococcus aureus ATCC 6538 after 24 to 48 hrs by twofold serial dilution method; type: functional; summary of the method: as §1
Candida tropicalis = test: Antifungal activity against Candida tropicalis isolate after 72 hrs by twofold serial dilution method; type: functional, organism-based
Mus musculus [7] = test: Anticonvulsant activity in Wister albino mouse assessed as protection against subcutaneous metrazole-induced seizures at 100 mg/kg, ip administered 30 mins before metrazole challenge measured after 30 mins; type: functional; conditions: route intraperitoneal
Summary of the method: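 Wistar albino mice, either sex, 25–30 g, 3 months old, in groups of six. Compounds in DMSO were given ip at 30, 100 or 300 mg/kg; vehicle-only controls. After 30 min, metrazole 100 mg/kg in DMSO was injected sc at the posterior midline. Protection meant absence of any clonic spasm lasting ≥5 s; scored as protected/tested.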

Aspergillus fumigatus = test: Antifungal activity against Aspergillus fumigatus isolate at 1 mg/mL after 7 days by agar diffusion method; type: functional; conditions: 168 h, read-out: Diameter of inhibition zone
Summary of the method: (§2)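 Agar disc diffusion: 5 mm sterile paper discs soaked in 1 mg/mL test solution in DMSO were placed on agar seeded with the organism, in triplicate, with a DMSO-only control. Bacterial plates were incubated at 37 °C for 24 h and fungal plates for 7 days. Read-out was the average inhibition-zone diameter in mm. Fungi were clinical isolates.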

Staphylococcus aureus [8] = test: Antibacterial activity against Staphylococcus aureus ATCC 6538 at 1 mg/mL after 24 hrs by agar diffusion method; type: functional; conditions: ATCC 6538, 24 h, read-out: Diameter of inhibition zone; summary of the method: as §2
Mus musculus [9] = test: Anticonvulsant activity in Wister albino mouse assessed as protection against maximal electroshock-induced seizures at 100 mg/kg, ip administered 30 mins before metrazole challenge measured after 30 mins; type: functional; conditions: route intraperitoneal
Pseudomonas aeruginosa [10] = test: Antibacterial activity against Pseudomonas aeruginosa ATCC 27853 at 1 mg/mL after 24 hrs by agar diffusion method; type: functional; conditions: ATCC 27853, 24 h, read-out: Diameter of inhibition zone; summary of the method: as §2
Candida albicans = test: Antifungal activity against Candida albicans isolate at 1 mg/mL after 7 days by twofold serial dilution method; type: functional; conditions: 168 h, read-out: Diameter of inhibition zone
Klebsiella pneumoniae [11] = test: Antibacterial activity against Klebsiella pneumoniae isolate at 1 mg/mL after 24 hrs by agar diffusion method; type: functional; conditions: read-out: Diameter of inhibition zone; summary of the method: as §2
Escherichia coli [12] = test: Antibacterial activity against Escherichia coli ATCC 25922 at 1 mg/mL after 24 hrs by agar diffusion method; type: functional; conditions: ATCC 25922, 24 h, read-out: Diameter of inhibition zone; summary of the method: as §2
Micrococcus luteus [13] = test: Antibacterial activity against Micrococcus luteus ATCC 21881 at 1 mg/mL after 24 hrs by agar diffusion method; type: functional; conditions: ATCC 21881, 24 h, read-out: Diameter of inhibition zone; summary of the method: as §2
Bacillus subtilis [14] = test: Antibacterial activity against Bacillus subtilis NRRL B-14819 at 1 mg/mL after 24 hrs by agar diffusion method; type: functional; conditions: read-out: Diameter of inhibition zone; summary of the method: as §2

MIC (Klebsiella pneumoniae [1]) [µg/mL] | MIC (Escherichia coli [2]) [µg/mL] | MIC (Pseudomonas aeruginosa [3]) [µg/mL] | MIC (Micrococcus luteus [4]) [µg/mL] | MIC (Bacillus subtilis [5]) [µg/mL] | MIC (Staphylococcus aureus [6]) [µg/mL] | Compound | Activity (Aspergillus niger) | Activity (Trichophyton rubrum) | Activity (Pichia kudriavzevii) | Activity (Candida tropicalis) | Activity (Mus musculus [7]) [%] | zone of inhibition at 1000 µg/mL (Aspergillus fumigatus) [mm] | zone of inhibition at 1000 µg/mL (Staphylococcus aureus [8]) [mm] | Activity (Mus musculus [9]) [%] | zone of inhibition at 1000 µg/mL (Pseudomonas aeruginosa [10]) [mm] | zone of inhibition at 1000 µg/mL (Candida albicans) [mm] | zone of inhibition at 1000 µg/mL (Klebsiella pneumoniae [11]) [mm] | zone of inhibition at 1000 µg/mL (Escherichia coli [12]) [mm] | zone of inhibition at 1000 µg/mL (Micrococcus luteus [13]) [mm] | zone of inhibition at 1000 µg/mL (Bacillus subtilis [14]) [mm]
≥ 200 | ≥ 200 | ≥ 200 | ≥ 200 | ≥ 200 | 100 (≈ 268 µM) | NNC(=O)COC(Cn1nnc(-c2ccccc2)n1)c1ccc(Cl)cc1 (configuration not stated) | inactive | inactive | inactive | inactive |  |  |  |  |  |  |  |  |  | 
≥ 200 | 100 (≈ 192 µM) | ≥ 200 | 100 (≈ 192 µM) | ≥ 200 | 100 (≈ 192 µM) | O=C(COC(Cn1nnnc1Cc1ccccc1)c1ccc(Cl)cc1)NNC(=S)Nc1ccccc1 (configuration not stated) | inactive | inactive | inactive | inactive |  | ≥ 14 | ≥ 14 |  | ≥ 14 | ≥ 14 | ≥ 14 | ≥ 14 | ≥ 14 | ≥ 14
≥ 200 | 100 (≈ 196 µM) | ≥ 200 | 100 (≈ 196 µM) | 100 (≈ 196 µM) | 100 (≈ 196 µM) | O=C(COC(Cn1nnnc1Cc1ccccc1)c1ccc(Cl)cc1)N/N=C/c1ccc(Cl)cc1 (configuration not stated) | inactive | inactive | inactive | inactive | 50 | ≥ 14 | ≥ 14 | 50 | ≥ 14 | ≥ 14 | ≥ 14 | ≥ 14 | ≥ 14 | ≥ 14
≥ 200 | ≥ 200 | ≥ 200 | ≥ 200 | ≥ 200 | 100 (≈ 180 µM) | O=C(COC(Cn1nnnc1Cc1ccccc1)c1ccc(Cl)cc1)NNC(=S)Nc1ccc(Cl)cc1 (configuration not stated) | inactive | inactive | inactive | inactive |  | ≥ 14 | ≥ 14 |  | ≥ 14 | ≥ 14 | ≥ 14 | ≥ 14 | ≥ 14 | ≥ 14
100 (≈ 211 µM) | 25 (≈ 52.8 µM) | 100 (≈ 211 µM) | 100 (≈ 211 µM) | 50 (≈ 106 µM) | 12.5 (≈ 26.4 µM) | Clc1ccc(C(Cn2nnc(-c3ccccc3)n2)OCc2nnc(Nc3ccccc3)o2)cc1 (configuration not stated) | inactive | inactive | inactive | inactive |  | ≥ 14 | ≥ 14 |  | ≥ 14 | ≥ 14 | ≥ 14 | ≥ 14 | ≥ 14 | ≥ 14
≥ 200 | ≥ 200 | ≥ 200 | ≥ 200 | 100 (≈ 279 µM) | 100 (≈ 279 µM) | O=C(O)COC(Cn1nnc(-c2ccccc2)n1)c1ccc(Cl)cc1 (configuration not stated) | inactive | inactive | inactive | inactive |  | ≥ 14 | ≥ 14 |  | ≥ 14 | ≥ 14 | ≥ 14 | ≥ 14 | ≥ 14 | ≥ 14
≥ 200 | 100 (≈ 202 µM) | ≥ 200 | 100 (≈ 202 µM) | 50 (≈ 101 µM) | 50 (≈ 101 µM) | O=C(COC(Cn1nnc(-c2ccccc2)n1)c1ccc(Cl)cc1)N/N=C/c1ccc(Cl)cc1 (configuration not stated) | inactive | inactive | inactive | inactive |  | ≥ 14 | ≥ 14 |  | ≥ 14 | ≥ 14 | ≥ 14 | ≥ 14 | ≥ 14 | ≥ 14

Continued, compound first:

Compound | MIC (Klebsiella pneumoniae [1]) [µg/mL] | MIC (Escherichia coli [2]) [µg/mL] | MIC (Pseudomonas aeruginosa [3]) [µg/mL] | MIC (Micrococcus luteus [4]) [µg/mL] | MIC (Bacillus subtilis [5]) [µg/mL] | MIC (Staphylococcus aureus [6]) [µg/mL] | Activity (Aspergillus niger) | Activity (Trichophyton rubrum) | Activity (Pichia kudriavzevii) | Activity (Candida tropicalis) | Activity (Mus musculus [7]) [%] | zone of inhibition at 1000 µg/mL (Aspergillus fumigatus) [mm] | zone of inhibition at 1000 µg/mL (Staphylococcus aureus [8]) [mm] | Activity (Mus musculus [9]) [%] | zone of inhibition at 1000 µg/mL (Pseudomonas aeruginosa [10]) [mm] | zone of inhibition at 1000 µg/mL (Candida albicans) [mm] | zone of inhibition at 1000 µg/mL (Klebsiella pneumoniae [11]) [mm] | zone of inhibition at 1000 µg/mL (Escherichia coli [12]) [mm] | zone of inhibition at 1000 µg/mL (Micrococcus luteus [13]) [mm] | zone of inhibition at 1000 µg/mL (Bacillus subtilis [14]) [mm]
Sc1nnc(COC(Cn2nnc(-c3ccccc3)n2)c2ccc(Cl)cc2)o1 (configuration not stated) | 100 (≈ 241 µM) | 25 (≈ 60.3 µM) | 50 (≈ 121 µM) | 50 (≈ 121 µM) | 25 (≈ 60.3 µM) | 6.25 (≈ 15.1 µM) | inactive | inactive | inactive | inactive | 33 | ≥ 14 | ≥ 14 | 0 | ≥ 14 | ≥ 14 | ≥ 14 | ≥ 14 | ≥ 14 | ≥ 14
OC(Cn1nnc(-c2ccccc2)n1)c1ccc(Cl)cc1 (configuration not stated) |  |  |  |  |  |  |  |  |  |  | 0 |  |  | 0 |  |  |  |  |  | 
Cc1cc(C)n(C(=O)COC(Cn2nnc(-c3ccccc3)n2)c2ccc(Cl)cc2)n1 (configuration not stated) | 100 (≈ 229 µM) | 50 (≈ 114 µM) | 100 (≈ 229 µM) | 50 (≈ 114 µM) | 25 (≈ 57.2 µM) | 12.5 (≈ 28.6 µM) | inactive | inactive | inactive | inactive | 0 | ≥ 14 | ≥ 14 | 0 | ≥ 14 | ≥ 14 | ≥ 14 | ≥ 14 | ≥ 14 | ≥ 14
Sc1nnc(COC(Cn2nnc(-c3ccccc3)n2)c2ccc(Cl)cc2)n1-c1ccc(Cl)cc1 (configuration not stated) | 100 (≈ 191 µM) | 100 (≈ 191 µM) | ≥ 200 | 100 (≈ 191 µM) | 50 (≈ 95.3 µM) | 25 (≈ 47.7 µM) | inactive | inactive | inactive | inactive |  | ≥ 14 | ≥ 14 |  | ≥ 14 | ≥ 14 | ≥ 14 | ≥ 14 | ≥ 14 | ≥ 14
CCOC(=O)COC(Cn1nnc(-c2ccccc2)n1)c1ccc(Cl)cc1 (configuration not stated) | ≥ 200 | ≥ 200 | ≥ 200 | ≥ 200 | ≥ 200 | 100 (≈ 259 µM) | inactive | inactive | inactive | inactive |  | ≥ 14 | ≥ 14 |  | ≥ 14 | ≥ 14 | ≥ 14 | ≥ 14 | ≥ 14 | ≥ 14
CC1(C)S[C@@H]2[C@H](NC(=O)[C@H](N)c3ccccc3)C(=O)N2[C@H]1C(=O)O.O.O.O [AMPICILLIN TRIHYDRATE] | 12.5 | 6.25 | 12.5 | 12.5 | 12.5 | 6.25 |  |  |  |  |  |  |  |  |  |  |  |  |  | 
Clc1ccc(/C=C/n2nnc(-c3ccccc3)n2)cc1 | ≥ 200 | 100 (≈ 354 µM) | ≥ 200 | ≥ 200 | ≥ 200 | 100 (≈ 354 µM) | inactive | inactive | inactive | inactive |  | ≥ 14 | ≥ 14 |  | ≥ 14 | ≥ 14 | ≥ 14 | ≥ 14 | ≥ 14 | ≥ 14
